Assay [1] deals with Kappa-type opioid receptor (Cavia porcellus, UniProt P41144). The assay can be described thus: Binding affinity to displace radioligand [3H]U-69593 on Opioid receptor kappa 1 in guinea pig membranes. In kind it is cell membranes.
Assay [2] has as its target T1, Mu-type opioid receptor (Cavia porcellus, UniProt P97266). As to the kind of experiment: (§1) Binding affinity to displace radioligand [3H]DAMGO on Opioid receptor mu 1 in guinea pig membranes. Type of assay: cell membranes.
A short description of assay [3]: Inhibition of adenylyl cyclase activity in membranes of the human SH-SY5Y neuroblastoma cell line. Type of assay: functional, cell-based. To be noted: concentration not given here. More on the design: concentration or dose not given beside the values. Summed up: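 SH-SY5Y membranes (50 µg protein) incubated 15 min at 30 °C with compound at 10 µM final. The mix held 20 mM HEPES pH 7.4, creatine phosphokinase/phosphocreatine, 1 mM phenanthroline, 60 µM IBMX, 0.1 mM GTP and 0.1 mM ATP. Stopped with perchloric acid and neutralized. cAMP measured by [3H]cAMP kit. Reported as % inhibition of basal activity, duplicate, repeated at least three times.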

Assay [4] has as its target T1, Mu-type opioid receptor. The assay is described as §1. In kind it is cell membranes. In outline:
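Guinea pig brain membranes (500 µg protein) incubated with 12 concentrations of compound and 0.25 nM [3H]DAMGO in 50 mM Tris-HCl pH 7.5, 25 °C, 60 min. Nonspecific binding with 10 µM naloxone. Filtration, washes in cold Tris, scintillation counting. IC50 by log-probit least-squares fit, converted to Ki (Cheng-Prusoff). At least three experiments in triplicate, mean ± SE.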
This is another data set of the same source.

Assay [5] can be described thus: Binding affinity to displace radioligand [3H]naltrindole on Opioid receptor delta 1 in guinea pig membranes.

Data on eight compounds can be found in ChEMBL document CHEMBL1133652, “Selective protection and functionalization of morphine: synthesis and opioid receptor binding properties of 3-amino-3-desoxymorphine derivatives” (J Med Chem, 2000).

In general, Ki refers to the dissociation constant of the complex between target and ligand, obtained from inhibition or displacement. In general, inhibition refers to how much of the control response was suppressed.

T1 sequence (P97266 whole entry): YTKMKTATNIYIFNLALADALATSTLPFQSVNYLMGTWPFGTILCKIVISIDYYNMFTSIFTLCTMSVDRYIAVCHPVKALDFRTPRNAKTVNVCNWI
Chain of Kappa-type opioid receptor (P41144 whole entry): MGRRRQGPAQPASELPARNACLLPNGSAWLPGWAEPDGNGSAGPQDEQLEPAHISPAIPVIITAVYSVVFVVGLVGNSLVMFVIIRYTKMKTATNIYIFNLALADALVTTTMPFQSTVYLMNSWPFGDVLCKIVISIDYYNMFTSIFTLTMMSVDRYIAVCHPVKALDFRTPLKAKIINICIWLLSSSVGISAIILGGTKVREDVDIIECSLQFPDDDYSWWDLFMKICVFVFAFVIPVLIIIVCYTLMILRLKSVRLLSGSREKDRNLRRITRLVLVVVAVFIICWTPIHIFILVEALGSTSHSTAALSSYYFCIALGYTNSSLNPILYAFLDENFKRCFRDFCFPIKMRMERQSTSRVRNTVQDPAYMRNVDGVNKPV

Regarding `CNc1ccc2c3c1O[C@H]1[C@@H](O)C=C[C@H]4[C@@H](C2)N(C)CC[C@@]341`, the figures for the inhibitory constant (Ki) (in assay [1]; on Mu-type opioid receptor [2]) were 2800 nM and 63 nM, respectively. This compound also gave an inhibition in assay [3] of 29%.
Regarding `CN1CC[C@]23c4c5ccc(N)c4O[C@H]2[C@@H](O)C=C[C@H]3[C@H]1C5`, the results for the inhibitory constant (Ki) (in assay [1]; at Mu-type opioid receptor [4]) were 740 nM and 53 nM, respectively. For the same compound, the inhibition in assay [3] was found to be 26%.
On to `C[C@H]1[C@H]2Cc3ccc(N)cc3[C@@]1(C)CCN2CC1CC1`, for which the results for the inhibition constant Ki (in assay [1]; on Mu-type opioid receptor [2]) were 1.2 nM and 1.8 nM, respectively.
In the case of `CN(C)c1ccc2c3c1O[C@H]1[C@@H](O)C=C[C@H]4[C@@H](C2)N(C)CC[C@@]341`, the figures for the Ki (in assay [1]; on Mu-type opioid receptor [2]) were 290 nM and 240 nM, respectively. In addition, the inhibition in assay [3] was found to be 13%.
The like results for `CN1CC[C@]23c4c5ccc(NCc6ccccc6)c4O[C@H]2[C@@H](O)C=C[C@H]3[C@H]1C5` were, in that order, 3400 nM, 33 nM and 17%.
Compound `C[C@H]1[C@H]2Cc3ccc(Nc4ccccc4)cc3[C@@]1(C)CCN2CC1CC1` showed a Ki in assay [5] of 5.2 nM.
Turning to `C[C@@H](NC(=O)[C@@H](N)Cc1ccc(O)cc1)C(=O)NCC(=O)N(C)[C@@H](Cc1ccccc1)C(=O)NCCO`, the inhibition in assay [3] was determined as 58%.
For `CN1CC[C@]23c4c5ccc(Nc6ccccc6)c4O[C@H]2[C@@H](O)C=C[C@H]3[C@H]1C5`, the Ki was 240 nM in assay [1] and 59 nM at Mu-type opioid receptor [2]. This compound also registered an inhibition in assay [3] of 44%.
